Compound activity (PubChem)
FXIa inh = factor XIa (human) inhibition | P03951 | purified FXIa, Boc-Glu-Ala-Arg-AMC fluorogenic substrate | inhibition, % at 5 µM | 0.14% of 220,000 active;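 active means inhibition of at least 40%; inactive means inhibition below 40%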;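 further: fluorescence of freed AMC excited at 355 nm; 0% = enzyme without compound and 100% = no enzyme blank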
Target sequence (P03951 19-387 limits assumed): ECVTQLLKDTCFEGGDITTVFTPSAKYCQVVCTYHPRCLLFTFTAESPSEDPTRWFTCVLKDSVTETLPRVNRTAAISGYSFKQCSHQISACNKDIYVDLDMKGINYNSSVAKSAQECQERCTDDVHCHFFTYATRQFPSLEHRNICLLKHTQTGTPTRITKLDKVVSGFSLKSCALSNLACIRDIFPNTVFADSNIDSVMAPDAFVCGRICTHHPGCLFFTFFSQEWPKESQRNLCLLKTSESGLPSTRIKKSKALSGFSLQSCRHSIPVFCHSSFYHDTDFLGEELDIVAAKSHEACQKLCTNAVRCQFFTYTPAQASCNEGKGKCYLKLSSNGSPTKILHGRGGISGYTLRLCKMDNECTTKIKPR
Target sequence (P03951 388-625 limits assumed): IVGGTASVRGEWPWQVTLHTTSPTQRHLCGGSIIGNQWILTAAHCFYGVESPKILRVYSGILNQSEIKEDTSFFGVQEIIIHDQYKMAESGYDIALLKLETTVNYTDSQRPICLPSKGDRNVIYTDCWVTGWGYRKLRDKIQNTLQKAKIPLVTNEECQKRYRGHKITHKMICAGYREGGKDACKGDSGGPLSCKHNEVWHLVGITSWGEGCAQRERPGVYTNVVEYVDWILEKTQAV
thrombin 1536 = inhibitors of human thrombin. 0.26% of 220,000 active. inhibition, % at 5 µM. AID 1046. alpha-thrombin, Boc-VPR-AMC fluorogenic substrate cleavage. P00734;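 active means inhibition at or above 40%; inactive means inhibition below 40%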;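 further: 0% = enzyme with no compound and 100% = wells without enzyme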
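Test system: human alpha-thrombin protein / Dosing: one concentration per compound, 5 µM, with 0.2% DMSO / Medium: pH 7.5 Tris-saline with Tween 20 / Benchmarks: no-compound enzyme wells and no-enzyme blanks / Read-out basis: percent inhibition of thrombin substrate cleavage / Timing: reaction at room temperature / Measured by: fluorescence, ex 355 nm, em 460 nm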
hK5 inh = inhibitors of human kallikrein 5. Q9Y337. recombinant hK5, fluorogenic AMC substrate cleavage. inhibition, % at 5 µM. 0.59% of 210,000 active;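 active means inhibition of 40% or more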;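 further: 0% = enzyme controls without compound and 100% = no-enzyme blanks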
Furin inhibitor = blocks human furin protease activity | P09958 | purified furin, fluorogenic substrate cleavage | inhibition, % at 20 µM or 30 µM | 0.061% of 220,000 active; in the data active means inhibition above about 25%
FXIIa inh 1536 = factor XIIa (human) inhibition; inhibition, % at 5 µM; purified FXIIa, Boc-QGR-AMC fluorogenic substrate, 2 h; P00748; 0.3% of 220,000 active; AID 800; in the data active means inhibition above about 40%;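 further: 0% = enzyme with no compound and 100% = blank without enzyme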
* hit, by the source's call; . = no result shown. An excerpt weighted towards active compounds, which were near 1.1% of everything screened.

SMILES	FXIa inh	thrombin 1536	hK5 inh	Furin inhibitor	FXIIa inh 1536
O=C(OCCCC(=O)N1CCOCC1)c1ccccc1	-3	5	42*	-19	18
Cn1c(=O)c(Nc2ccc(O)cc2)c2c3c(cccc31)C(=O)c1ccccc1-2	9	1	-24	-8	5
CCC(C)[C@H](NC(=O)Nc1ccc(C(C)=O)cc1)C(=O)OC (stereo partly specified)	24	1	2	-5	44*
COc1ccc(CNC(=O)CCSCc2ccccc2C)cc1	-9	-4	-18	-12	1
O=C(NCCc1ccccc1)c1cc(=O)[nH]c2ccccc12	3	2	1	-13	6
O=C(CCSCCc1ccccn1)Nc1c(F)c(F)c(F)c(F)c1F	5	-1	-24	-6	13
O=C(c1cc(S(=O)(=O)N2CCC3(CC2)OCCO3)ccc1F)N1CCCCC1	-1	9	-4	-22	5
O=C(O)CCC(=O)Nc1nnc(C(F)(F)F)s1	-1	6	43*	-15	3
COc1ccc(NC(=O)CSc2nc3ccccc3c(=O)n2CCCN2CCCCC2)c(OC)c1	27	1	49*	-1	11
CSC1=NC(=O)/C(=C\c2cccc3ccccc23)S1	-4	-11	-7	-24	6
O=C1CC(N2CCN(c3nc4ccccc4s3)CC2)C(=O)N1Cc1cccs1 (stereo unspecified)	1	-6	-8	-9	4
NC(=O)C1CCN(CC(=O)Nc2cccnc2Cl)CC1	-4	-6	.	-29	7
CCOC(=O)N1CCN(S(=O)(=O)c2ccc(Br)s2)CC1	6	3	7	-15	16
CCN(CC)S(=O)(=O)c1ccc(=O)[nH]c1	2	5	1	-5	7
O=C(CSc1ncccn1)n1c2c(c3ccccc31)CCCC2	1	17	77*	-9	24
COC(=O)c1[nH]c2cccc(OC)c2c1NC(=O)CN1CCN(c2cccc(OC)c2)C(C)C1 (stereo unspecified)	-4	3	125*	-18	-1
Cc1cccc(N2CCN(C3=NC(=O)C(=C4CCCCC4)S3)CC2)c1	-5	1	120*	-3	-3
O=C(Nc1ccccc1Cl)c1ccccc1Cl	5	3	-6	-16	13
COc1cc(C(=O)Nc2nc(-c3cccs3)cs2)cc(OC)c1OC	3	73*	-8	-23	28
COc1ccc(NC(=O)Nc2cccnc2)c(OC)c1	-2	-11	.	-9	-2
Clc1ccc(C2CSc3c4ncnc-4ncn32)cc1 (stereo unspecified)	19	8	46*	2	35
CCCCCn1nnc2c(=O)oc3ccccc3c21	1	-2	7	-21	11
Cc1onc(-c2ccccc2)c1C(=O)N(Cc1ccco1)Cc1cccs1	40*	14	31	11	21
COc1ccccc1N1CCN(C(=O)CN(C)S(=O)(=O)c2cc(C)ccc2OC)CC1	-2	0	3	-11	11
CC1CN(c2nc3ccccn3c(=O)c2/C=C(\C#N)S(=O)(=O)c2ccccc2)CC(C)O1 (stereo unspecified)	2	3	1	31*	19
SMILES	FXIa inh	thrombin 1536	hK5 inh	Furin inhibitor	FXIIa inh 1536
COc1ccc(CCNC(=O)c2ccc(N3CCCC3=O)cc2)cc1OC	0	-1	-7	26*	7
O=C(O/N=C1\C(=O)N(c2ccccc2)c2ccccc21)C1CC1	-1	1	-2	-9	29
NC(=O)Cn1nnc(-c2ccc(C(F)(F)F)cc2)n1	6	-5	6	26*	8
Brc1c(C[n+]2ccccc2)nc2ccccn12	25	33	24	-5	53*
CCOc1ccc(CNc2ccc(S(N)(=O)=O)cc2)cc1	0	1	-5	-14	3
O=C1OCCC1Sc1nnc(-c2ccc(F)cc2)n1Cc1ccccc1 (stereo unspecified)	8	-4	-9	-15	13
OC(CN1C2=NCCN2c2ccccc21)c1ccc(Br)cc1 (stereo unspecified)	7	12	53*	-28	1
NC(CC(=O)O)c1ccc(Br)cc1 (stereo unspecified)	4	-3	-5	1	-11
CC(=O)Nc1ccc(N=Nc2c(C)[nH]n(C(N)=S)c2=O)cc1	0	-4	-1	-2	5
COc1cccc(Cn2cnc3c(N)c(C)c(C)cc32)c1	-2	-9	0	1	7
Cc1onc(-c2c(Cl)cccc2Cl)c1C(=O)c1c[nH]c(C(=O)NCC2CCCO2)c1 (stereo unspecified)	-1	-5	-3	-23	5
CC(=O)N1CCN(C(=O)CCC(=O)O)CC1	1	4	0	-20	11
O=C(c1ccco1)N(Cc1ccc2c(c1)OCO2)Cc1cc2cc3c(cc2[nH]c1=O)OCO3	0	2	2	-13	11
CCc1nnc(NC(=O)CSc2nc3ccccc3o2)s1	7	11	42*	-11	0
N#Cc1c2c(c(Nc3ccc(O)cc3)n3c1nc1ccccc13)CCC2	0	35	44*	-13	12
COc1cc(/C=c2\s/c(=C\C(=O)C(C)(C)C)[nH]c2=O)cc(OC)c1OC	35	34	47*	3	29
COc1cc(S(=O)(=O)N2CCOCC2)ccc1NC(=O)COC(=O)c1ccccn1	2	70*	-13	-17	8
CS(=O)(=O)c1ccc(C(=O)NCCN2C(=O)S/C(=C\c3cccnc3)C2=O)cc1[N+](=O)[O-]	-1	-4	2	-13	9
O=C(Cn1ncc2c(=O)oc3ccccc3c21)Nc1nc2ccccc2s1	-9	-4	0	25*	-7
Cc1cc(/C=C2\SC(=S)N(C)C2=O)c(C)n1-c1cccc(O)c1	65*	5	24	4	7
Nc1nnc(CCOc2ccc(Cl)cc2)s1	16	24	44*	-14	21
CC(=O)N1CCC(N(CCN2CCOCC2)C(=S)Nc2cc(C)ccc2C)CC1	19	23	51*	-2	17
Cc1ccc(C(=O)n2nc(-c3cccnc3)nc2N)cc1	48*	82*	74*	-19	94*
COC(c1ccccc1)c1nnc(CCC(=O)N(C)Cc2cccc(-n3cccn3)c2)o1 (stereo unspecified)	18	40*	.	-6	.
CCCCc1cn([C@@H](CCCCNC(=O)OC(C)(C)C)C(=O)N2CCN(C(=O)OC(C)(C)C)CC2)nn1	1	-2	3	-27	9
O=C(CSc1nc2ccccc2n1Cc1ccccc1Cl)N/N=C/c1ccccc1C(=O)O	28	23	47*	-7	30
